Measured values reported in publication PMC4400215 (Antiviral therapy, 2014).
Converted amounts (≈) assume the structure as drawn. “And” between values parts separate entries of the source, which are not always exact repeats. Equal values may be shown once. Read-outs that look alike come from different tables or passages of the source.

Key:
[1] = Two-compartment population PK model fitted to danoprevir plasma concentrations; format: in vivo, patients
HCV [2] = settings: 200 mg tid, multiscale model; cited from earlier work
HCV [3] = settings: in combination with mericitabine, 14 days, no viral breakthrough; cited from earlier work
HCV [4] = experiment: Varying effectiveness; format: in vivo, Hepatitis C virus; settings: VE model
How it was run: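 Standard viral kinetic model with constant target cells, fitted to log10 viral load only, without PK data. Effectiveness = Dose/(ED50+Dose)·(1−e^(−kt)), where Dose is the total daily amount. Population mixed-effects fit by maximum likelihood. Per-patient effectiveness was averaged over days 0–2 and 0–14, then over each cohort. First-phase decline = −log10(1−ε).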

HCV genotype 1 [5] = settings: cited from earlier work
HCV genotype 1 [6] = format: in vivo, Hepatitis C virus; settings: 14 days
How it was run: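 Reanalysed phase 1 data. Chronically infected patients were randomised 8:2 to oral test compound or placebo for 14 days, and placebo recipients were excluded. HCV RNA was measured in blood drawn at 0, 2, 4, 6, 8, 12, 16, 24, 26, 28, 30, 48 and 52 h, on days 6 and 8 pre- and post-dose, and on day 13.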

HCV [7] = experiment: PK/VK model fitted to HCV RNA kinetics during danoprevir monotherapy; format: in vivo, Hepatitis C virus; settings: for minimal effectiveness: at Cmin
HCV [8] = settings: monotherapy, doses of 200 and 500 mg/day; cited from earlier work
[9] = Cohort 5: 300 mg bid, non-responder
[10] = PK/VK model, Cohort 1: 100 mg bid, TN
[11] = PK/VK model, Cohort 2: 100 mg tid, TN
[12] = PK/VK model, Cohort 3: 200 mg bid, TN
[13] = PK/VK model, Cohort 4: 200 mg tid, TN
[14] = PK/VK model, Cohort 5: 300 mg bid, non-responder
[15] = after first intake, 100 mg bid dose

CC(C)(C)OC(=O)N[C@H]1CCCCC/C=C\[C@@H]2C[C@@]2(C(=O)NS(=O)(=O)C2CC2)NC(=O)[C@@H]2C[C@@H](OC(=O)N3Cc4cccc(F)c4C3)CN2C1=O [danoprevir]
Cmax ([1]; human, plasma, oral): 2.67 to 589 ng/mL
Vd/F ([1]; human, plasma, oral): 2100 ± 360 L
k el ([1]; human, plasma, oral): 0.000283 s⁻¹
k21 (backward rate constant between compartments) ([1]; population estimate±standard error, all cohorts): 0.81 h⁻¹ and 0.81 ± 0.17 h⁻¹
Tlag (post-dose lag-time) ([1]; population estimate±standard error, all cohorts, oral): 0.50 h and 0.50 ± 0.057 h
Tk0 (time over which danoprevir is absorbed) ([1]; population estimate±standard error, all cohorts, zero-order absorption): 0.58 h and 0.58 ± 0.13 h
effectiveness in blocking intracellular replication (HCV [2]): 99.2%
enhancement of viral RNA degradation (HCV [2]): about 5 fold
mean effectiveness on viral secretion (HCV [2]): 56%
viral RNA decline (HCV [3]): 5 logs
Average effectiveness over the first 2 days of dosing ε2 (HCV [4]; Cohort 1: 100 mg bid, TN): 0.973
Average effectiveness over the full 14-day dosing period ε14 (HCV [4]; Cohort 1: 100 mg bid, TN): 0.976
Predicted first-phase log decline, i.e. −log10(1−ε2) (HCV [4]; Cohort 1: 100 mg bid, TN): 1.57 log10
Average effectiveness over the first 2 days of dosing ε2 (HCV [4]; Cohort 2: 100 mg tid, TN): 0.982
Average effectiveness over the full 14-day dosing period ε14 (HCV [4]; Cohort 2: 100 mg tid, TN): 0.984
Predicted first-phase log decline, i.e. −log10(1−ε2) (HCV [4]; Cohort 2: 100 mg tid, TN): 1.74 log10
Average effectiveness over the first 2 days of dosing ε2 (HCV [4]; Cohort 3: 200 mg bid, TN): 0.985
Average effectiveness over the full 14-day dosing period ε14 (HCV [4]; Cohort 3: 200 mg bid, TN): 0.988
Predicted first-phase log decline, i.e. −log10(1−ε2) (HCV [4]; Cohort 3: 200 mg bid, TN): 1.82 log10
Average effectiveness over the first 2 days of dosing ε2 (HCV [4]; Cohort 4: 200 mg tid, TN): 0.990
Average effectiveness over the full 14-day dosing period ε14 (HCV [4]; Cohort 4: 200 mg tid, TN): 0.992
Predicted first-phase log decline, i.e. −log10(1−ε2) (HCV [4]; Cohort 4: 200 mg tid, TN): 2.00 log10
Average effectiveness over the first 2 days of dosing ε2 (HCV [4]; [9]): 0.990
Average effectiveness over the full 14-day dosing period ε14 (HCV [4]; [9]): 0.992
Predicted first-phase log decline, i.e. −log10(1−ε2) (HCV [4]; [9]): 2.00 log10
ED50 (daily dose leading to 50% of the maximal effectiveness) (HCV [4]; estimate±standard error): 4.85 ± 1.4 mg/day
k (rate constant for effectiveness increase) (HCV [4]; estimate±standard error): 29.1 ± 13.0 day⁻¹ and 29.1 ± 13 day⁻¹
δ (loss rate of infected cells) (HCV [4]; estimate±standard error): 0.184 ± 0.03 day⁻¹
final population effectiveness (HCV [4]; highest dose given to treatment-naïve patients (cohort 4)): 0.992
final population effectiveness (HCV [4]; lowest dose (cohort 1)): 0.976
cure rates (HCV genotype 1 [5]; genotype 1, with IFN and ribavirin, boosted with ritonavir): up to 93%
cure rates (HCV genotype 1 [5]; patients infected with genotype 1, in combination with IFN and ribavirin): up to 85%
Total viral decline (median) (HCV genotype 1 [6]; Cohort 1: 100 mg bid, treatment-naïve): 2.0 Log10 IU/mL
Total viral decline (median) (HCV genotype 1 [6]; Cohort 2: 100 mg tid, TN): 2.7 Log10 IU/mL
Total viral decline (median) (HCV genotype 1 [6]; Cohort 4: 200 mg tid, TN): 3.9 Log10 IU/mL
Total viral decline (median) (HCV genotype 1 [6]; [9]): 2.7 Log10 IU/mL
final effectiveness in blocking viral production (HCV [7]; 200 mg tid): 99.4%
Average effectiveness over the first 2 days of dosing ε2 (HCV [7]; [10]): 0.946
Average effectiveness over the full 14-day dosing period ε14 (HCV [7]; [10]): 0.95 and 0.953
Predicted first-phase log decline, i.e. −log10(1−ε2) (HCV [7]; [10]): 1.27 log10
Average effectiveness over the first 2 days of dosing ε2 (HCV [7]; [11]): 0.981
Average effectiveness over the full 14-day dosing period ε14 (HCV [7]; [11]): 0.990
Predicted first-phase log decline, i.e. −log10(1−ε2) (HCV [7]; [11]): 1.72 log10
Average effectiveness over the first 2 days of dosing ε2 (HCV [7]; [12]): 0.966
Average effectiveness over the full 14-day dosing period ε14 (HCV [7]; [12]): 0.974
Predicted first-phase log decline, i.e. −log10(1−ε2) (HCV [7]; [12]): 1.47 log10
Average effectiveness over the first 2 days of dosing ε2 (HCV [7]; [13]): 0.985
Average effectiveness over the full 14-day dosing period ε14 (HCV [7]; [13]): 0.994
Predicted first-phase log decline, i.e. −log10(1−ε2) (HCV [7]; [13]): 1.83 log10
Average effectiveness over the first 2 days of dosing ε2 (HCV [7]; [14]): 0.974
Average effectiveness over the full 14-day dosing period ε14 (HCV [7]; [14]): 0.982
Predicted first-phase log decline, i.e. −log10(1−ε2) (HCV [7]; [14]): 1.58 log10
minimal effectiveness (HCV [7]; PK/VK model, cohort 1 (lowest dose)): 0.706
minimal effectiveness (HCV [7]; PK/VK model, cohort 4 (highest dose)): 0.877
EC50 (plasma concentration at which effectiveness is 0.5 times its maximum) (HCV [7]; PK/VK model, in vivo, h=1, population estimate±standard error): 0.0082 ± 0.0024 ng/mL (≈ 0.0112 nM)
δ (loss rate of infected cells, slope of second phase decline) (HCV [7]; PK/VK model, population estimate±standard error, all cohorts): 0.18 day⁻¹ and 0.18 ± 0.024 day⁻¹
time to reach 95% of final effectiveness (HCV [7]; [15]): ≤ 30 min
time to reach 99% of final effectiveness (HCV [7]; [15]): ≤ 36 min
patients showing a rapid second phase (δ > 0.3 d^−1) (HCV [7]; all cohorts): 30%
time to reach 99% of the final effectiveness (HCV [7]; model prediction, all doses): less than 1 hr

COc1ccc2c(O[C@@H]3C[C@H]4C(=O)N[C@]5(C(=O)O)C[C@H]5/C=C\CCCCC[C@H](NC(=O)OC5CCCC5)C(=O)N4C3)cc(-c3csc(NC(C)C)n3)nc2c1 [ciluprevir]
δ (second phase decline) (HCV [8]): 0.22 to 0.36 day⁻¹
